Test results taken from ChEMBL document CHEMBL5303300, “EUbOPEN Chemogenomics Library - Multiplex” (2023).
Where “and” joins values, the source holds several entries; their conditions need not be identical. Identical values can stand only once.

System: U2OS
Assay: Multiplex assay against U2OS
Assay type: toxicity, cell-based
Conditions: human, number of replicates 2
Procedure, shortened: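 With compound added, live cells were imaged on a CQ1 microscope at 37°C and 5% CO2; staining with Hoechst33342, BioTracker Green Microtubule Cytoskeleton Dye, MitoTracker Red and Annexin V Alexa Fluor 680 had been done at seeding. The CellPathfinder machine-learning gating scheme split cells into Hoechst high-intensity objects or normal cells, normal cells into healthy, pyknosed or fragmented nuclei, and pyknosed cells into mitotic or apoptotic. The tubulin, mitochondrial-mass and membrane-permeability phenotypes are per cents of healthy-nucleus cells.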

[1] = 12 h, 1 µM, compound concentration 1 uM
[2] = 12 h, 10 µM, compound concentration 10 uM
[3] = 24 h, 1 µM, compound concentration 1 uM
[4] = 24 h, 10 µM, compound concentration 10 uM
[5] = 48 h, 1 µM, compound concentration 1 uM
[6] = 48 h, 10 µM, compound concentration 10 uM

## CS(=O)(=O)c1ccc(C(=O)Nc2cccc(COc3ccc(Br)cc3CN3CC[C@@H](O)C3)c2)c(Cl)c1.O=CO
[1]
  Population Apoptotic (%): 60% and 71%
  Population Healthy Nuclei (%): 80%
  Population Hoechst High Intensity Objects (%): 0%
  Population Mitotic Cells (%): 40% and 28%
  Population Normal (%): 100%
  Population Pyknosed Nuclei (%): 9%
[2]
  Population Apoptotic (%): 55% and 54%
  Population Healthy Nuclei (%): 65% and 80%
  Population Hoechst High Intensity Objects (%): 0%
  Population Mitotic Cells (%): 44% and 45%
  Population Normal (%): 100%
  Population Pyknosed Nuclei (%): 20% and 15%
[3]
  Population Apoptotic (%): 54% and 59%
  Population Healthy Nuclei (%): 59% and 86%
  Population Hoechst High Intensity Objects (%): 0%
  Population Mitotic Cells (%): 45% and 40%
  Population Normal (%): 100%
[4]
  Population Apoptotic (%): 60% and 72%
  Population Healthy Nuclei (%): 59% and 65%
  Population Hoechst High Intensity Objects (%): 0%
  Population Mitotic Cells (%): 40% and 27%
  Population Normal (%): 100%
  Population Pyknosed Nuclei (%): 31%
[5]
  Population Apoptotic (%): 60% and 87%
  Population Healthy Nuclei (%): 64% and 82%
  Population Hoechst High Intensity Objects (%): 0%
  Population Normal (%): 100%
  Population Pyknosed Nuclei (%): 15%
[6]
  Population Apoptotic (%): 76% and 88%
  Population Healthy Nuclei (%): 47% and 57%
  Population Hoechst High Intensity Objects (%): 0% and 1%
  Population Mitotic Cells (%): 23% and 11%
  Population Normal (%): 100%
  Population Pyknosed Nuclei (%): 33%

## Cc1ccc2c(c1CCC(=O)O)CC[C@@H](NS(=O)(=O)c1ccc(Cl)cc1)C2 [TERUTROBAN]
[1]
  Population Apoptotic (%): 44% and 33%
  Population Healthy Nuclei (%): 83% and 55%
  Population Hoechst High Intensity Objects (%): 0%
  Population Membrane Permeable-Phenotype (%): 1% and 0%
  Population Mitochondria Different-Phenotype (%): 1% and 0%
  Population Mitotic Cells (%): 56% and 66%
  Population Normal (%): 100%
  Population Pyknosed Nuclei (%): 11% and 7%
  Population Tubulin-Different-Phenotype (%): 92% and 47%
[2]
  Population Apoptotic (%): 44% and 50%
  Population Fragmented Nuclei (%): 8% and 2%
  Population Healthy Nuclei (%): 76% and 86%
  Population Hoechst High Intensity Objects (%): 0%
  Population Membrane Permeable-Phenotype (%): 4% and 2%
  Population Mitochondria Different-Phenotype (%): 2% and 0%
  Population Mitotic Cells (%): 55% and 50%
  Population Normal (%): 100%
  Population Pyknosed Nuclei (%): 15% and 10%
  Population Tubulin-Different-Phenotype (%): 73% and 87%
[3]
  Population Apoptotic (%): 50% and 61%
  Population Healthy Nuclei (%): 61% and 87%
  Population Hoechst High Intensity Objects (%): 0%
  Population Membrane Permeable-Phenotype (%): 0% and 1%
  Population Mitochondria Different-Phenotype (%): 0%
  Population Mitotic Cells (%): 50% and 38%
  Population Normal (%): 100%
  Population Pyknosed Nuclei (%): 5% and 8%
  Population Tubulin-Different-Phenotype (%): 66% and 92%
[4]
  Population Apoptotic (%): 66% and 62%
  Population Fragmented Nuclei (%): 9% and 2%
  Population Healthy Nuclei (%): 81% and 87%
  Population Hoechst High Intensity Objects (%): 0%
  Population Membrane Permeable-Phenotype (%): 5% and 0%
  Population Mitochondria Different-Phenotype (%): 3% and 0%
  Population Mitotic Cells (%): 33% and 37%
  Population Normal (%): 100%
  Population Pyknosed Nuclei (%): 8% and 10%
  Population Tubulin-Different-Phenotype (%): 75% and 92%
[5]
  Population Apoptotic (%): 37% and 58%
  Population Healthy Nuclei (%): 66% and 91%
  Population Hoechst High Intensity Objects (%): 0%
  Population Membrane Permeable-Phenotype (%): 2%
  Population Mitochondria Different-Phenotype (%): 0%
  Population Mitotic Cells (%): 62% and 41%
  Population Normal (%): 100%
  Population Pyknosed Nuclei (%): 11% and 5%
  Population Tubulin-Different-Phenotype (%): 73% and 94%
[6]
  Population Apoptotic (%): 25% and 57%
  Population Fragmented Nuclei (%): 3% and 1%
  Population Healthy Nuclei (%): 85% and 91%
  Population Hoechst High Intensity Objects (%): 0%
  Population Membrane Permeable-Phenotype (%): 4% and 1%
  Population Mitochondria Different-Phenotype (%): 4% and 0%
  Population Mitotic Cells (%): 75% and 42%
  Population Normal (%): 100%
  Population Pyknosed Nuclei (%): 10% and 6%
  Population Tubulin-Different-Phenotype (%): 72% and 93%

## Cc1cc(NC(=O)c2cccc(NC(=O)/C=C/CN(C)C)c2)ccc1Nc1nccc(-c2cccnc2)n1
[1]
  Population Apoptotic (%): 100% and 77%
  Population Healthy Nuclei (%): 55% and 82%
  Population Hoechst High Intensity Objects (%): 0%
  Population Membrane Permeable-Phenotype (%): 0%
  Population Mitochondria Different-Phenotype (%): 4% and 0%
  Population Mitotic Cells (%): 0% and 22%
  Population Normal (%): 100%
  Population Pyknosed Nuclei (%): 4% and 12%
  Population Tubulin-Different-Phenotype (%): 70% and 87%
[2]
  Population Apoptotic (%): 75%
  Population Fragmented Nuclei (%): 9% and 3%
  Population Healthy Nuclei (%): 61% and 65%
  Population Hoechst High Intensity Objects (%): 0%
  Population Membrane Permeable-Phenotype (%): 15% and 21%
  Population Mitochondria Different-Phenotype (%): 23% and 18%
  Population Mitotic Cells (%): 25% and 24%
  Population Normal (%): 100%
  Population Pyknosed Nuclei (%): 28% and 31%
  Population Tubulin-Different-Phenotype (%): 76% and 43%
[3]
  Population Apoptotic (%): 33% and 86%
  Population Healthy Nuclei (%): 60% and 83%
  Population Hoechst High Intensity Objects (%): 0%
  Population Membrane Permeable-Phenotype (%): 3% and 1%
  Population Mitochondria Different-Phenotype (%): 3% and 0%
  Population Normal (%): 100%
  Population Pyknosed Nuclei (%): 6% and 9%
  Population Tubulin-Different-Phenotype (%): 66% and 90%
[4]
  Population Apoptotic (%): 92% and 85%
  Population Fragmented Nuclei (%): 15% and 10%
  Population Healthy Nuclei (%): 26% and 35%
  Population Hoechst High Intensity Objects (%): 4% and 1%
  Population Membrane Permeable-Phenotype (%): 41% and 23%
  Population Mitochondria Different-Phenotype (%): 41% and 38%
  Population Mitotic Cells (%): 7% and 14%
  Population Normal (%): 95% and 98%
  Population Pyknosed Nuclei (%): 58% and 53%
  Population Tubulin-Different-Phenotype (%): 91% and 61%
[5]
  Population Apoptotic (%): 37% and 75%
  Population Fragmented Nuclei (%): 18% and 6%
  Population Healthy Nuclei (%): 69% and 86%
  Population Hoechst High Intensity Objects (%): 0%
  Population Membrane Permeable-Phenotype (%): 4% and 1%
  Population Mitochondria Different-Phenotype (%): 2% and 1%
  Population Mitotic Cells (%): 62% and 24%
  Population Normal (%): 100%
  Population Pyknosed Nuclei (%): 12% and 7%
  Population Tubulin-Different-Phenotype (%): 68% and 91%
[6]
  Population Apoptotic (%): 96% and 95%
  Population Healthy Nuclei (%): 11% and 9%
  Population Hoechst High Intensity Objects (%): 10% and 2%
  Population Membrane Permeable-Phenotype (%): 100% and 92%
  Population Mitochondria Different-Phenotype (%): 100% and 53%
  Population Mitotic Cells (%): 3% and 4%
  Population Normal (%): 89% and 97%
  Population Pyknosed Nuclei (%): 67% and 84%
  Population Tubulin-Different-Phenotype (%): 100% and 84%
